# Reference: PubChem BioAssay AID504383 (The Scripps Research Institute Molecular Screening Center, 2011)
# Out of some 2,500 compounds screened, about 1,200 (48%) were called active. So high a share suggests a set chosen from earlier hits. The list shows a part of the results. Unmarked numbers belong to inactive results.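 The calls were made as follows: active = mean activation above the low control average plus 3 SD, as set in the primary screen (cut at about 12% in these data); inactive = the rest.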
# Molecular target: Troponin I, cardiac muscle (Homo sapiens) + Troponin T, cardiac muscle (Homo sapiens) + Troponin C, slow skeletal and cardiac muscles (Homo sapiens) (UniProt P19429+P45379+P63316)
# Experiment: cardiac RTF calcium sensitivity activators, confirmation, biochemical, IANBD-TnC fluorescence, triplicate (AID 504383);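 also: 0% = DMSO at 0.472 mM calcium and 100% = DMSO at 2.9 mM calcium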
# Conditions: IANBD-labeled cardiac RTF, Ca2+ sensitivity fluorescence; at 7.2 µM; active compounds read high; scaled from EC20 to saturating calcium; tested at EC20 calcium, 0.472 mM
# How it was run: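 Material: labelled regulated thin filaments; Reagent: 0.472 mM calcium; Incubation: 15 min compound incubation with filaments at 25 °C; Detection: filament fluorescence intensity; Evaluation: fluorescence increase normalised to calcium controls; Benchmarks: low control EC20 calcium, high control EC100 calcium.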
row,SMILES,activation
1,Cn1cc(/C=C2\SC(=S)N(NC(=O)c3ccccc3Cl)C2=O)c2ccccc21,23.3% (active)
2,CCN(CC)c1ccc(/C=C2\C(=O)c3ccc(C(=O)O)cc3C2=O)cc1,28.1% (active)
3,CCc1cc(C(=O)Nc2ccc(OC)nc2)sc1C,4.99%
4,Cc1ccc(Cn2c(O)c(N=NC(=S)Nc3ccccc3F)c3cc(S(=O)(=O)N4CCOCC4)ccc32)cc1,17.5% (active)
5,CCOC(=O)c1c(NC(=O)COC(=O)Cc2ccccc2[N+](=O)[O-])sc(C(=O)N(C)C)c1C,6.12%
6,CCN1/C(=C/c2ccc3cc(C)ccc3[n+]2CC)Sc2ccccc21,68.1% (active)
7,CCOC(=O)C(C(=O)Nc1cccc(C)n1)C1CCCCC1 (stereo unspecified),7.01%
8,C[C@@H](NC(=O)c1ncn(C)c1C(=O)N[C@H](C)c1ccccc1)c1ccccc1,2.64%
9,Cn1ncc(N=Cc2c(O)ccc3ccccc23)c1C(=O)Nc1cccc(Cl)c1,8.95%
10,O=C(CCc1nc2sc3c(c2c(=O)[nH]1)CCCC3)Nc1ccccc1Cl,84.3% (active)
11,CCOC(=O)[C@H]1[C@H]2COc3ccccc3[C@@H]2N2C(=O)CN(Cc3ccc(C)cc3)C(=O)[C@@]12C,8.95%
12,O=S(=O)(O)c1nc2ccccc2n1Cc1ccccc1,51.8% (active)
13,CCOC(=O)COc1c(Cl)cc(C2NC(=S)NC(c3ccccc3)=C2C(C)=O)cc1OC (stereo unspecified),10.2%
14,O=C(NCC1CCCO1)c1c(O)nc2sccn2c1=O (stereo unspecified),17.7% (active)
15,COc1cc(OC)c(OC)cc1/C=C1/Cc2ccccc2C1=O,8.78%
16,CN1C(=O)NC(c2ccccc2[N+](=O)[O-])C2=C1CCCC2=O (stereo unspecified),14.6% (active)
17,COc1ccccc1C(=O)NNC(=O)CCCN1C(=O)/C(=C/c2cccs2)SC1=S,1.62%
18,CN1CCN(CCNC(=O)Nc2ccc(Cl)cc2)CC1,13.4% (active)
19,Cc1nc2ccccc2n2c(O)c(CC(=O)O)cc12,15.2% (active)
20,N#CC1=C(N)SC(N)=C(C#N)C1CCc1ccccc1,0.43%
21,Cc1ccc(S(=O)(=O)N2CCOCC2)cc1NC(=O)CSc1nccn1C,11.4%
22,CCC[C@@H](CN1CCC[C@H]1CN1C(N)=NC[C@@H]1Cc1ccccc1)N1C[C@@H](Cc2ccccc2)N(CCCC2CCCC2)C1=N,38.3% (active)
23,O=C(N/N=C/c1sc(N2CCOCC2)nc1-c1ccccc1)c1cccc(S(=O)(=O)N2CCCC2)c1,3.15%

row,SMILES,activation
1,O=C(N/N=C/c1ccccc1OC(=O)c1ccc2c(c1)OCO2)c1cccc(F)c1,52.1% (active)
2,Cc1cc(S(=O)(=O)NC(C)C)ccc1OCC(=O)NCc1ccccc1,3.1%
3,Cc1nc(C)c2c(c1C(F)(F)F)-c1ccccc1C2(F)F,9.1%
4,CCN(CC)c1ccc2cc(-c3nc(-c4cc5ccccc5oc4=O)cs3)c(=O)oc2c1,12% (active)
5,Fc1ccc(CN2CCCN(C(=S)Nc3ccc(F)cc3)CC2)cc1,54% (active)
6,Cc1c(Cl)c([N+](=O)[O-])nn1CC(=O)N1CCN(C23CC4CC(CC(C4)C2)C3)CC1,12% (active)
7,Cc1ncn(C23CC4CC(CC(C4)C2)C3)n1,4.82%
8,COc1ccc(N=Nc2nc3ccc(Br)cc3n2C)cc1,10.6%
9,Cc1ccccc1C(=O)c1cccn1CC(=O)NCCCN1CC(C)CC(C)C1 (stereo unspecified),5.75%
10,CN(C)c1ccc(/C=C/C(=O)c2cc(Cl)ccc2O)cc1,5.68%
11,Brc1ccc(-c2cnnc(N3CCCC3)n2)cc1,184% (active)
12,O=C(O)C1=C[C@H](c2ccccc2)C[C@H](OCc2ccc(CO)cc2)O1,1.76%
13,CCOC(=O)c1cnc2c(C)c(Cl)ccc2c1N1CCOCC1,80.7% (active)
14,CCOC(=O)/C(C#N)=C(C)/C=C1\Sc2ccccc2N1CC,11.9% (active)
15,COc1ccc(-c2nnc(-c3cccnc3)o2)cc1,48.2% (active)
16,CCOC(=O)CNc1ccc2c(c1)OCO2,15.4% (active)
17,CC1=C/C(=C\C=C(C#N)C#N)N(C)c2ccccc21,8.37%
18,CC(=O)NCC(O)c1ccc([N+](=O)[O-])cc1 (stereo unspecified),7.74%
19,N#CC(C#N)=C1C=C2C=C(N3CCOCC3)CCC2CC1 (stereo unspecified),-1.16%
20,CCOC(=O)N1CCN(C(=S)Nc2ccccc2C)CC1,32.7% (active)
21,CCCCN1C(=O)/C(=C/C=C2/CC(C)(C)CN2C)SC1=S,2.58%
22,CCOc1ccc(NC(=O)c2cccc(OC(=S)N3CCOCC3)c2)cc1,3.8%
23,O=C(Nc1ccccc1)C1=C[C@H](c2ccc3c(c2)OCO3)C[C@H](OCCCCO)O1,13% (active)
